In test [1] the target is T1, Apoptosis regulator Bcl-2 (Homo sapiens, UniProt P10415). Description: Inhibition of 5-FAM-tagged Bid-BH3 peptide binding to Bcl2 (unknown origin) by fluorescence polarization assay.
Test [2] addresses Bcl-2-like protein 1 (Homo sapiens, UniProt Q07817). Description: Inhibition of 5-FAM-tagged Bid-BH3 peptide binding to Bcl-XL (unknown origin) by fluorescence polarization assay. In outline:
(§1)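 Competitive fluorescence polarization in which compounds displace labelled Bid-BH3 peptide from the Bcl-2 family protein, read as a fall in mP. IC50 taken from mP versus concentration. Ki calculated from IC50, Kd, and the peptide and protein concentrations.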

Test [3] concerns the target Induced myeloid leukemia cell differentiation protein Mcl-1 (Homo sapiens, UniProt Q07820). Put plainly: Inhibition of 5-FAM-tagged Bid-BH3 peptide binding to Mcl1 (unknown origin) by fluorescence polarization assay. Summed up: as §1
In test [4] the test system is PC-3. Put plainly: Antiproliferative activity against human PC3 cells assessed as reduction in cell growth incubated for 48 hrs by MTT assay. The following applies: PC-3, 48 h. The class given is functional, cell-based. In outline:
(§2)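 PC-3, Jurkat and K562 cells grown in RPMI 1640 with 10% FBS at 37°C, 5% CO2. Cells seeded at 2000-4000 per well and left 8 h before compound addition at a range of concentrations. Exposure 48 h, then 0.5% MTT solution for 4 h. Formazan dissolved in DMSO and absorbance read at 570 nm. IC50 derived from concentrations and inhibitory ratios.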

Test [5] deals with Jurkat. Description: Antiproliferative activity against human Jurkat cells assessed as reduction in cell growth incubated for 48 hrs by MTT assay. In kind it is functional, cell-based. In outline: as §2
Test [6] deals with K562. Description: Antiproliferative activity against human K562 cells assessed as reduction in cell growth incubated for 48 hrs by MTT assay. The class given is functional, cell-based. Particulars: K562, 48 h; call rule not given here. Summed up: as §2
Test [7] has as its target T1, Apoptosis regulator Bcl-2. Put plainly: Potency index, ratio of Ki for WL276 to Ki for test compound for inhibition of 5-FAM-tagged Bid-BH3 peptide binding to Bcl2 (unknown origin) by fluorescence polarization assay.
The target of test [8] is T1, Apoptosis regulator Bcl-2. Description: Potency index, ratio of Ki for UMI77 to Ki for test compound for inhibition of 5-FAM-tagged Bid-BH3 peptide binding to Bcl2 (unknown origin) by fluorescence polarization assay.
Test [9] relates to Jurkat. Put plainly: Potency index, ratio of IC50 for WL276 to IC50 for test compound for antiproliferative activity against human Jurkat cells assessed as reduction in cell growth incubated for 48 hrs by MTT assay. In kind it is functional.
The test system of test [10] is Jurkat. Description: Induction of apoptosis in human Jurkat cells assessed as viable cells level at 20 uM incubated for 48 hrs by annexin-V/FITC and propidium iodide staining based flow cytometry (reference value: 86.5%). In kind it is functional.
The subject of test [11] is Jurkat. Put plainly: Induction of apoptosis in human Jurkat cells assessed as early apoptotic cells level at 20 uM incubated for 48 hrs by annexin-V/FITC and propidium iodide staining based flow cytometry (reference value: 7.02%). In kind it is functional.
For test [12], the system named is Jurkat. Description: Induction of apoptosis in human Jurkat cells assessed as late apoptotic cells level at 20 uM incubated for 48 hrs by annexin-V/FITC and propidium iodide staining based flow cytometry (reference value: 6.29%). In kind it is functional.
Test [13] concerns Jurkat. Put plainly: Induction of apoptosis in human Jurkat cells assessed as necrotic cells level at 20 uM incubated for 48 hrs by annexin-V/FITC and propidium iodide staining based flow cytometry (reference value: 6.29%). The class given is functional.
Test [14] concerns Jurkat. Description: Induction of apoptosis in human Jurkat cells assessed as viable cells level at 40 uM incubated for 48 hrs by annexin-V/FITC and propidium iodide staining based flow cytometry (reference value: 86.5%). The class given is functional.
Test [15] has as its system Jurkat. Put plainly: Induction of apoptosis in human Jurkat cells assessed as early apoptotic cells level at 40 uM incubated for 48 hrs by annexin-V/FITC and propidium iodide staining based flow cytometry (reference value: 7.02%). The class given is functional.
Test [16] has as its system Jurkat. Description: Induction of apoptosis in human Jurkat cells assessed as late apoptotic cells level at 40 uM incubated for 48 hrs by annexin-V/FITC and propidium iodide staining based flow cytometry (reference value: 6.29%). The class given is functional.
Test [17] relates to Jurkat. Description: Induction of apoptosis in human Jurkat cells assessed as necrotic cells level at 40 uM incubated for 48 hrs by annexin-V/FITC and propidium iodide staining based flow cytometry (reference value: 6.29%). In kind it is functional.
Test [18] deals with Jurkat. Description: Induction of apoptosis in human Jurkat cells incubated for 48 hrs by annexin-V/FITC and propidium iodide staining based flow cytometry. In kind it is functional, cell-based.
For test [19], the target named is T1, Apoptosis regulator Bcl-2. Description: Inhibition of 5-FAM-tagged Bid-BH3 peptide binding to Bcl2 (unknown origin) at 100 uM by fluorescence polarization assay relative to untreated control.

Chain of Bcl-2-like protein 1 (Q07817 whole entry): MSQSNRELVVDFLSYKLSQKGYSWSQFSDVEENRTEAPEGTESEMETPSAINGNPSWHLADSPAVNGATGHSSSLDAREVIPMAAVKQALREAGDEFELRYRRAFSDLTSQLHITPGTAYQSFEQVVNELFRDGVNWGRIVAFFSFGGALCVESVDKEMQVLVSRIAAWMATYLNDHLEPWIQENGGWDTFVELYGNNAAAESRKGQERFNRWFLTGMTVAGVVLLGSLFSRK
Chain of Induced myeloid leukemia cell differentiation protein Mcl-1 (Q07820 whole entry): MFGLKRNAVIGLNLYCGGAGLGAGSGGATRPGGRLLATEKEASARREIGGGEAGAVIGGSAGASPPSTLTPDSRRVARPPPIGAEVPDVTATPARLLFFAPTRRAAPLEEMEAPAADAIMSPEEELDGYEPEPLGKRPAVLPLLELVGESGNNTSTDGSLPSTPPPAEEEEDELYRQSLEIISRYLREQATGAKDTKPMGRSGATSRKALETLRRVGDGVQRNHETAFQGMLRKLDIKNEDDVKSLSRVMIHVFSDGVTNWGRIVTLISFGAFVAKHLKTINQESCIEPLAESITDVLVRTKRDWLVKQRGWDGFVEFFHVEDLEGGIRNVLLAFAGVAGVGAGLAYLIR
T1 sequence (P10415 whole entry): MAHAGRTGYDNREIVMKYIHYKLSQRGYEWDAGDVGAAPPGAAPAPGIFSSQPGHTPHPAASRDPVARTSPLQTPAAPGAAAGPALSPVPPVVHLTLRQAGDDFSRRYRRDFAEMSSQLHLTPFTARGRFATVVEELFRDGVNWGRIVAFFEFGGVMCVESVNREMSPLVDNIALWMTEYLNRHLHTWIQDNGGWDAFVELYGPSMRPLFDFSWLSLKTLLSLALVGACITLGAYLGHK

Take `COc1ccc2c(c1)c(CC(=O)N[C@@H](Cc1ccc(OCc3cccc(C)c3)cc1)C(=O)NS(=O)(=O)c1ccc(Cl)c([N+](=O)[O-])c1)c(C)n2C(=O)c1ccc(Cl)cc1`: the Ki in test [1] (read-out: Ki) is 430 nM; in test [2] it was “Not Active”; in test [3], 490 nM. Further, the values for the IC50 in test [4], in [5] and in [6] were 28.6 µM, 30.3 µM and 38.8 µM, respectively. The values for the Ratio Ki in test [7] and in test [8] were 2 to 3 and 5 to 6, respectively.

`COc1ccc2c(c1)c(CC(=O)N[C@@H](Cc1ccc(OCc3ccc(C#N)cc3)cc1)C(=O)NS(=O)(=O)c1ccc(Cl)c([N+](=O)[O-])c1)c(C)n2C(=O)c1ccc(Cl)cc1`: the Ki in test [1] (read-out: Ki) is 470 nM; in [2], “Not Active”; in test [3] it was 530 nM. The concentration for half-maximal inhibition (IC50) came out at 39.3 µM in [4], 83.5 µM in test [5] and 49.2 µM in test [6]. Moreover, the Ratio Ki in test [7] lay within 2 to 3; in test [8], 5 to 6.

In the case of `O=C(O)CSc1cc(NS(=O)(=O)c2ccc(Br)cc2)c2ccccc2c1O`, the Ki in [1] (read-out: Ki) was 2900 nM; in test [2] (read-out: Ki), 7.85 µM; in test [3], 180 nM.

As to `COc1ccc2c(c1)c(CC(=O)N[C@@H](Cc1ccc(OCc3ccc(Br)cc3)cc1)C(=O)NS(=O)(=O)c1ccc(Cl)c([N+](=O)[O-])c1)c(C)n2C(=O)c1ccc(Cl)cc1`, the values for the Ki in test [1] (read-out: Ki), in [2] and in test [3] were 440 nM, “Not Active” and 440 nM, respectively. Besides, the IC50 in test [4] was determined as 25.8 µM; in test [5], 24.7 µM; in test [6], 35.9 µM. In addition, the Ratio Ki in test [7] was 2 to 3; in [8], 5 to 6. In test [9], the “Ratio IC50” value is given as 2. Besides, the Activity came out at 56.3% in test [10]; 21.8% in test [11]; 21.3% in test [12]; 0.51% in test [13]; 42.3% in test [14]; 27.5% in [15]. Further, the Activity in test [16] was 29.3%; in test [17], 0.81%; in [18] it was “Dose-dependent effect”.

`COc1ccc2c(c1)c(CC(=O)N[C@@H](Cc1ccc(OCc3ccccc3Br)cc1)C(=O)NS(=O)(=O)c1ccc(Cl)c([N+](=O)[O-])c1)c(C)n2C(=O)c1ccc(Cl)cc1`: the Ki is 450 nM in [1] (read-out: Ki), “Not Active” in [2] and 520 nM in [3]. For the same molecule, the IC50 in [4] was 36.1 µM; in [5], 34 µM; in test [6], 41.5 µM. Further, the Ratio Ki in [7] was 2 to 3; in [8] it was 5 to 6.

Regarding `COc1ccc2c(c1)c(CC(=O)N[C@@H](Cc1ccc(OCc3cccc(C#N)c3)cc1)C(=O)NS(=O)(=O)c1ccc(Cl)c([N+](=O)[O-])c1)c(C)n2C(=O)c1ccc(Cl)cc1`, the Ki was 440 nM in test [1] (read-out: Ki), “Not Active” in [2] and 480 nM in test [3]. For the same molecule, the IC50 turned out to be 38.2 µM in test [4], 55.2 µM in test [5] and 51.6 µM in test [6]. In addition, the figures for the Ratio Ki in test [7] and in test [8] were 2 to 3 and 5 to 6, respectively.

Take `COc1ccc2c(c1)c(CC(=O)N[C@@H](Cc1ccc(OCc3ccc(C)cc3)cc1)C(=O)NS(=O)(=O)c1ccc(Cl)c([N+](=O)[O-])c1)c(C)n2C(=O)c1ccc(Cl)cc1`: the Ki in [1] (read-out: Ki) is 560 nM. Also, the Ratio Ki in [7] lay within 2 to 3; in test [8] it was 5 to 6.

On to `COc1cccc(COc2ccc(C[C@H](NC(=O)Cc3c(C)n(C(=O)c4ccc(Cl)cc4)c4ccc(OC)cc34)C(=O)NS(=O)(=O)c3ccc(Cl)c([N+](=O)[O-])c3)cc2)c1`, for which, in [1] (read-out: Ki), the Ki is 480 nM. In addition, the figures for the IC50 in [4], in [5] and in test [6] were 31.7 µM, 35.9 µM and 36.2 µM, respectively. Also, the figures for the Ratio Ki in test [7] and in test [8] were 2 to 3 and 5 to 6, respectively.

Regarding `COc1ccc2c(c1)c(CC(=O)NCC(=O)NS(=O)(=O)c1ccc(Cl)c([N+](=O)[O-])c1)c(C)n2C(=O)c1ccc(Cl)cc1`, the Ki result in test [1] was “Not Active”. In test [19], this molecule came in with an inhibition of 94%.

Take `COc1ccc2c(c1)c(CC(=O)N[C@@H](Cc1ccc(OCc3ccc4ccccc4c3)cc1)C(=O)NS(=O)(=O)c1ccc(Cl)c([N+](=O)[O-])c1)c(C)n2C(=O)c1ccc(Cl)cc1`: the Ki in [1] (read-out: Ki) was determined as 560 nM. Further, the Ratio Ki in test [7] is 2 to 3; in test [8], 5 to 6.

Take `COc1ccc2c(c1)c(CC(=O)N[C@@H](Cc1ccc(OCc3ccc([N+](=O)[O-])cc3)cc1)C(=O)NS(=O)(=O)c1ccc(Cl)c([N+](=O)[O-])c1)c(C)n2C(=O)c1ccc(Cl)cc1`: in [1] (read-out: Ki), the Ki was determined as 510 nM. Further, the Ratio Ki lay in the range of 2 to 3 in test [7] and 5 to 6 in test [8].

Regarding `Cc1ccc(S(=O)(=O)NC(=O)[C@H](Cc2ccccc2)N2C(=O)/C(=C/c3ccc(-c4ccccc4)cc3)SC2=S)cc1`, the Ki in [1] (read-out: Ki) is 1500 nM; in test [2] (read-out: Ki) it was 1.3 µM; in test [3], 1100 nM. Also, the IC50 stood at 31.8 µM in test [5] and 42.3 µM in [6]. Besides, the Activity in test [10] is 70.7%; in test [11], 15.5%; in [12], 13.6%; in test [13] it was 0.22%; in test [14], 65.5%; in test [15] it was 17.4%. Besides, the Activity in [16] came to 16.8%; in [17], 0.3%.

Source of the values: ChEMBL document CHEMBL4340551, “Design, synthesis and preliminary bioactivity studies of indomethacin derivatives as Bcl-2/Mcl-1 dual inhibitors” (Bioorg Med Chem, 2019).
